In ChEMBL document CHEMBL1131419, “Methoxy-substituted 3-formyl-2-phenylindoles inhibit tubulin polymerization” (J Med Chem, 1998):

What was measured:
Tubulin = Tubulin (Bos taurus, UniProt Q6B856+Q862L2+Q862F3); assay type: protein assay
Tubulin (Bos taurus) = Tubulin (Bos taurus) (UniProt Q6B856+Q862L2+Q862F3); assay: Tested for its capability of competing with colchicine for binding to tubulin.; assay type: protein assay; design: concentration or dose not given beside the values; conditions: concentration not given here
Outline: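 Calf brain tubulin (cycled, diluted 1:10 in PEM pH 6.6–6.7) incubated with 1 μM [3H]colchicine and 10 μM inhibitor (DMSO) for 30 min at 37 °C; GTP added on ice, mixture filtered through DEAE-cellulose filters, washed with PEM, bound radioactivity counted by liquid scintillation; no-tubulin mixtures as background. Mean of two independent experiments.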

Work on COc1ccc(-c2[nH]c3cc(F)ccc3c2C=O)cc1 yielded an IC50 (Tubulin) of 1.8 µM.

With COc1ccc(-c2[nH]c3ccc(OC)cc3c2C=O)cc1 the IC50 (Tubulin) was 4 µM.

COc1ccc(-c2[nH]c3cc(OC)ccc3c2C=O)cc1 showed an IC50 (Tubulin) of 1.5 µM and an inhibition (Tubulin (Bos taurus)) of 23%.

Molecule CCCC1Cc2cc(O)ccc2-c2c(C=O)c3ccc(O)cc3n21 (configuration not stated) has an IC50 (Tubulin) of 19 µM and an inhibition (Tubulin (Bos taurus)) of 40%.

CCCCC1Cc2cc(O)ccc2-c2c(C=O)c3ccc(O)cc3n21 (configuration not stated) was tested, and the IC50 (Tubulin) was 8.9 µM.

In the case of COc1ccc(-c2c(C=O)c3ccc(OC)cc3n2C)cc1, the inhibition (Tubulin (Bos taurus)) is reported as 30%.

With CCCC1Cc2cc(OC)ccc2-c2c(C=O)c3ccc(OC)cc3n21 (configuration not stated) the inhibition (Tubulin (Bos taurus)) was < 10%.

COc1ccc(-c2sc3cc(OC)ccc3c2C=O)cc1 gave an IC50 (Tubulin) of 1.8 µM and an inhibition (Tubulin (Bos taurus)) of 56%.

COc1ccc(-c2[nH]c3ccccc3c2C=O)cc1 gave an IC50 (Tubulin) of 3.3 µM.
